The source of these data is ChEMBL document CHEMBL4041464, “New potent biaryl sulfate-based hepatitis C virus inhibitors” (Eur J Med Chem, 2017).

One series deals with Huh7.5.1. Kind of series: Cytotoxicity against human Huh7.5.1 cells at 20 uM. The series is classed as cell-based.
Details: not given
Consider `COC(=O)N[C@H](C(=O)N1CCC[C@H]1c1ncc(-c2cccc(OS(=O)(=O)Oc3cccc(-c4cnc([C@@H]5CCCN5C(=O)[C@@H](NC(=O)OC)C(C)(C)C)[nH]4)c3)c2)[nH]1)C(C)(C)C`, for which the Activity is greater than 30 µM.
Turning to `COC(=O)N[C@H](C(=O)N1CCC[C@H]1C(=O)Nc1ccc(S(=O)(=O)c2ccc(NC(=O)[C@@H]3CCCN3C(=O)[C@@H](NC(=O)OC)C(C)C)cc2)cc1)C(C)C`, the Activity is greater than 30 µM.
On the same count and under the same terms, for `COC(=O)N[C@@H](C(=O)N1CCC[C@H]1c1ncc(-c2ccc(OS(=O)(=O)Oc3ccc(-c4cnc([C@@H]5CCCN5C(=O)[C@H](NC(=O)OC)C(C)C)[nH]4)cc3)cc2)[nH]1)C(C)C` the value was greater than 30 µM.
On to `COC(=O)N[C@@H](C(=O)N1CCC[C@H]1C(=O)Nc1ccc(S(=O)(=O)c2ccc(NC(=O)[C@@H]3CCCN3C(=O)[C@H](NC(=O)OC)C(C)C)cc2)cc1)C(C)C`, for which the Activity is greater than 30 µM.
In turn, `COC(=O)N[C@H](C(=O)N1CCC[C@H]1C(=O)Nc1cccc(OS(=O)(=O)Oc2cccc(NC(=O)[C@@H]3CCCN3C(=O)[C@@H](NC(=O)OC)C(C)(C)C)c2)c1)C(C)(C)C` yielded an Activity greater than 30 µM.
Consider `COC(=O)N[C@@H](C(=O)N1CCC[C@H]1c1ncc(-c2cccc(OS(=O)(=O)Oc3cccc(-c4cnc([C@@H]5CCCN5C(=O)[C@H](NC(=O)OC)c5ccccc5)[nH]4)c3)c2)[nH]1)c1ccccc1`, for which the Activity was greater than 30 µM.

The test system of another series is Salmonella typhimurium. Kind of series: Mutagenicity in Salmonella typhimurium TA100 assessed as revertant colonies/plate in presence of liver S9 fraction at 5000 ug/plate by Ames test (reference value: 5 +/- 2 ). Type of series: toxicity. Conditions: salmonella enterica subsp. enterica serovar typhimurium. Background: The Ames test uses bacterial strains that need an amino acid and regain growth without it when mutated back.
Consider `Nc1ccc(OS(=O)(=O)Oc2ccc(N)cc2)cc1`, for which the Activity is 8.

Test system in the next series: not listed separately
Kind of series: Inhibition of HCV genotype 2a JFH5a replicon NS5A in infected human Huh 7.5.1 cells assessed as reduction in viral RNA replication incubated for 3 days by luciferase reporter gene assay. The arrangement: species or system Hepatitis C virus subtype 2a. Conditions: Hepatitis C virus, Huh-7.5.1, 72 h. The gist of the method:
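Huh 7.5.1 cells were infected with JFH5a-Rluc-ad34 (a JFH1 genotype 2a derivative with adaptive E2/p7 mutations, Renilla luciferase reporter) cell-culture virus for 3 h. They were then cultured in serially diluted compounds for 3 days. Cells were harvested and Renilla luciferase activity measured, normalised to mock-treated cells, to give EC50.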
(In general: A replicon is a self-replicating genome or part of one, used to study replication in cells.)
A word on the EC50: it is the concentration at which the effect is half-maximal. As to `COC(=O)N[C@@H](C(=O)N1CCC[C@H]1c1ncc(-c2ccc(OS(=O)(=O)Oc3ccc(-c4cnc([C@@H]5CCCN5C(=O)[C@H](NC(=O)OC)C(C)C)[nH]4)cc3)cc2)[nH]1)C(C)C`, the EC50 turned out to be 427 nM.
For `COC(=O)N[C@H](C(=O)N1CCC[C@H]1C(=O)Nc1cccc(OS(=O)(=O)Oc2cccc(NC(=O)[C@@H]3CCCN3C(=O)[C@@H](NC(=O)OC)C(C)(C)C)c2)c1)C(C)(C)C`, the EC50 turned out to be 0.943 nM.
In the case of `COC(=O)N[C@@H](C(=O)N1CCC[C@H]1c1ncc(-c2cccc(OS(=O)(=O)Oc3cccc(-c4cnc([C@@H]5CCCN5C(=O)[C@H](NC(=O)OC)c5ccccc5)[nH]4)c3)c2)[nH]1)c1ccccc1`, the EC50 is 10 nM.

The subject of a further series is Salmonella typhimurium. As to the kind of experiment: Mutagenicity in Salmonella typhimurium TA98 assessed as revertant colonies/plate in presence of liver S9 fraction at 5000 ug/plate by Ames test (reference value: 1). Type of series: toxicity. Conditions: salmonella enterica subsp. enterica serovar typhimurium.
Consider `Nc1ccc(OS(=O)(=O)Oc2ccc(N)cc2)cc1`, for which the Activity amounted to 1.

Test system in the next series: not listed separately
Kind of series: Metabolic stability in rat plasma assessed as compound remaining at 100 uM after 4 hrs incubation by LC-MS/MS analysis. The series is classed as ADME, cell-free. Conditions: read-out: Stability. The gist of the method:
(§1)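 Test compound (100 µM stock) was added to plasma pre-warmed 5 min at 37°C, mixed by vortex and incubated at 37°C. Samples were taken at 0, 15, 30, 60 and […] and quenched with 2 volumes acetonitrile. After centrifugation at 10,000 rpm for 10 min, the supernatant was analysed by LC-MS/MS. Results are given as % remaining after 4 h; mean ± SD. Enalapril and procaine served as controls.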
As to `CCOC(=O)[C@H](CCc1ccccc1)N[C@@H](C)C(=O)N1CCC[C@H]1C(=O)O`, the remaining at 4 h, 100 µM was found to be 0.032%.

In another series the test system is Salmonella typhimurium. As to the kind of experiment: Mutagenicity in Salmonella typhimurium TA98 assessed as revertant colonies/plate in absence of liver S9 fraction at 5000 ug/plate by Ames test (reference value: 1). Conditions: salmonella enterica subsp. enterica serovar typhimurium. Type of series: toxicity.
With `Nc1ccc(OS(=O)(=O)Oc2ccc(N)cc2)cc1`, the Activity was 1.

For a further series, the system named is Salmonella typhimurium. Kind of series: Mutagenicity in Salmonella typhimurium TA98 assessed as revertant colonies/plate in absence of liver S9 fraction at 1 ug/plate by Ames test (reference value: 21 +/- 1). Conditions: salmonella enterica subsp. enterica serovar typhimurium. The series is classed as toxicity.
`O=[N+]([O-])c1ccc2c(c1)Cc1ccccc1-2` [2-NITROFLUORENE]: the Activity was 183.

The test system of the next series is Salmonella typhimurium. As to the kind of experiment: Mutagenicity in Salmonella typhimurium TA100 assessed as revertant colonies/plate in absence of liver S9 fraction at 5000 ug/plate by Ames test (reference value: 7 +/- 2 ). Type of series: toxicity. Conditions: salmonella enterica subsp. enterica serovar typhimurium.
Turning to `Nc1ccc(OS(=O)(=O)Oc2ccc(N)cc2)cc1`, the Activity worked out at 10.

Test system in another series: not listed separately
As to the kind of experiment: Metabolic stability in human plasma assessed as compound remaining at 100 uM after 4 hrs incubation by LC-MS/MS analysis. Conditions: read-out: Stability. Type of series: ADME, cell-free. An outline of the steps:
as §1
Turning to `CCN(CC)CCOC(=O)c1ccc(N)cc1` [PROCAINE], the remaining at 4 h, 100 µM was found to be 0.003%.

Test system in a further series: not listed separately
Kind of series: Inhibition of HCV genotype 1b NK5.1 NS5A in infected human Huh 7.5.1 cells assessed as reduction in viral RNA replication incubated for 3 days by luciferase reporter gene assay. The arrangement: species or system Hepatitis C virus subtype 1b. Conditions: Hepatitis C virus, NK5.1, Huh-7.5.1, 72 h. An outline of the steps: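 Genotype 1b replicon cells (Huh 7.5.1 carrying NK5.1-Gluc) were cultured 16 h, then given serially diluted compounds for 3 days. Culture media were collected and luciferase activity measured and normalised to mock-treated cells to derive EC50. Cells were maintained in DMEM with 10% heat-inactivated FBS and antibiotics at 37°C, 6.0% CO₂.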
(Reporter assays use an easily measured gene product as a stand-in for the process of interest.)
Regarding `COC(=O)N[C@H](C(=O)N1CCC[C@H]1c1ncc(-c2cccc(OS(=O)(=O)Oc3cccc(-c4cnc([C@@H]5CCCN5C(=O)[C@@H](NC(=O)OC)C(C)(C)C)[nH]4)c3)c2)[nH]1)C(C)(C)C`, the EC50 was found to be 37.1 nM.
With `COC(=O)N[C@H](C(=O)N1CCC[C@H]1C(=O)Nc1ccc(S(=O)(=O)c2ccc(NC(=O)[C@@H]3CCCN3C(=O)[C@@H](NC(=O)OC)C(C)C)cc2)cc1)C(C)C`, the EC50 is greater than 100000 nM.
For `COC(=O)N[C@@H](C(=O)N1CCC[C@H]1c1ncc(-c2ccc(OS(=O)(=O)Oc3ccc(-c4cnc([C@@H]5CCCN5C(=O)[C@H](NC(=O)OC)C(C)C)[nH]4)cc3)cc2)[nH]1)C(C)C`, the EC50 amounted to 417 nM.
`COC(=O)N[C@@H](C(=O)N1CCC[C@H]1C(=O)Nc1ccc(S(=O)(=O)c2ccc(NC(=O)[C@@H]3CCCN3C(=O)[C@H](NC(=O)OC)C(C)C)cc2)cc1)C(C)C`: the concentration giving a half-maximal response (EC50) was greater than 100000 nM.
With `COC(=O)N[C@H](C(=O)N1CCC[C@H]1C(=O)Nc1cccc(OS(=O)(=O)Oc2cccc(NC(=O)[C@@H]3CCCN3C(=O)[C@@H](NC(=O)OC)C(C)(C)C)c2)c1)C(C)(C)C`, the EC50 was determined as 0.0772 nM.
Take `COC(=O)N[C@@H](C(=O)N1CCC[C@H]1c1ncc(-c2cccc(OS(=O)(=O)Oc3cccc(-c4cnc([C@@H]5CCCN5C(=O)[C@H](NC(=O)OC)c5ccccc5)[nH]4)c3)c2)[nH]1)c1ccccc1`: the EC50 was 0.36 nM.
